From ChEMBL document CHEMBL3784971, “Synthesis, characterization, antimicrobial and biofilm inhibitory studies of new esterquats” (Bioorg Med Chem Lett, 2016)
The source made the active and inactive calls.

Columns and labels:
[1] = tested on: Staphylococcus aureus; assay: Antimicrobial activity against Staphylococcus aureus MTCC 96 assessed as growth inhibition after 24 hrs by agar well diffusion method; type: functional; settings: MTCC 96, 24 h
[2] = tested on: Bacillus subtilis; assay: Antimicrobial activity against Bacillus subtilis MTCC 121 assessed as growth inhibition after 24 hrs by agar well diffusion method; type: functional; settings: MTCC 121, 24 h
[3] = tested on: Staphylococcus aureus; assay: Antimicrobial activity against Staphylococcus aureus MLS16 MTCC 2940 assessed as growth inhibition after 24 hrs by agar well diffusion method; type: functional; settings: MLS16 MTCC 2940, 24 h
[4] = tested on: Micrococcus luteus; assay: Antimicrobial activity against Micrococcus luteus MTCC 2470 assessed as growth inhibition after 24 hrs by agar well diffusion method; type: functional; settings: MTCC 2470, 24 h
[5] = tested on: Raoultella planticola; assay: Antimicrobial activity against Klebsiella planticola MTCC 530 assessed as growth inhibition after 24 hrs by agar well diffusion method; type: functional; settings: MTCC 530, 24 h
[6] = tested on: Escherichia coli; assay: Antimicrobial activity against Escherichia coli MTCC 739 assessed as growth inhibition after 24 hrs by agar well diffusion method; type: functional; settings: MTCC 739, 24 h
[7] = tested on: Pseudomonas aeruginosa; assay: Antimicrobial activity against Pseudomonas aeruginosa MTCC 2453 assessed as growth inhibition after 24 hrs by agar well diffusion method; type: functional; settings: MTCC 2453, 24 h
[8] = tested on: Candida albicans; assay: Antimicrobial activity against Candida albicans MTCC 3017 assessed as growth inhibition after 24 hrs by agar well diffusion method; type: functional; settings: MTCC 3017, 24 h
[9] = tested on: Candida albicans; assay: Antimicrobial activity against Candida albicans MTCC 183 assessed as growth inhibition after 24 hrs by agar well diffusion method; type: functional; settings: MTCC 183, 24 h
[10] = tested on: Candida albicans; assay: Antimicrobial activity against Candida albicans MTCC 227 assessed as growth inhibition after 24 hrs by agar well diffusion method; type: functional; settings: MTCC 227, 24 h
[11] = tested on: Candida albicans; assay: Antimicrobial activity against Candida albicans MTCC 854 assessed as growth inhibition after 24 hrs by agar well diffusion method; type: functional; settings: MTCC 854, 24 h
[12] = tested on: Candida albicans; assay: Antimicrobial activity against Candida albicans MTCC 1637 assessed as growth inhibition after 24 hrs by agar well diffusion method; type: functional; settings: MTCC 1637, 24 h
[13] = tested on: Candida albicans; assay: Antimicrobial activity against Candida albicans MTCC 3018 assessed as growth inhibition after 24 hrs by agar well diffusion method; type: functional; settings: MTCC 3018, 24 h
[14] = tested on: Candida albicans; assay: Antimicrobial activity against Candida albicans MTCC 3958 assessed as growth inhibition after 24 hrs by agar well diffusion method; type: functional; settings: MTCC 3958, 24 h
[15] = tested on: Candida albicans; assay: Antimicrobial activity against Candida albicans MTCC 4748 assessed as growth inhibition after 24 hrs by agar well diffusion method; type: functional; settings: MTCC 4748, 24 h
[16] = tested on: Candida albicans; assay: Antimicrobial activity against Candida albicans MTCC 7315 assessed as growth inhibition after 24 hrs by agar well diffusion method; type: functional; settings: MTCC 7315, 24 h
[17] = tested on: Candida parapsilosis; assay: Antimicrobial activity against Candida parapsilosis MTCC 1744 assessed as growth inhibition after 24 hrs by agar well diffusion method; type: functional; settings: Lodderomyces parapsilosis, MTCC 1744, 24 h
[18] = tested on: [Candida] aaseri; assay: Antimicrobial activity against Candida aaseri MTCC 1962 assessed as growth inhibition after 24 hrs by agar well diffusion method; type: functional; settings: Yamadazyma aaseri, MTCC 1962, 24 h
[19] = tested on: Nakaseomyces glabratus; assay: Antimicrobial activity against Candida glabrata MTCC 3019 assessed as growth inhibition after 24 hrs by agar well diffusion method; type: functional; settings: MTCC 3019, 24 h
[20] = tested on: Pichia kudriavzevii; assay: Antimicrobial activity against Candida krusei MTCC 3020 assessed as growth inhibition after 24 hrs by agar well diffusion method; type: functional; settings: MTCC 3020, 24 h
[21] = tested on: Pichia sporocuriosa; assay: Antimicrobial activity against Issatchenkia hanoiensis MTCC 4755 assessed as growth inhibition after 24 hrs by agar well diffusion method; type: functional; settings: MTCC 4755, 24 h
[22] = tested on: Staphylococcus aureus; assay: Bactericidal activity against Staphylococcus aureus MTCC 96 after 24 hrs by serial dilution method; type: functional; settings: MTCC 96, 24 h
[23] = tested on: Bacillus subtilis; assay: Bactericidal activity against Bacillus subtilis MTCC 121 after 24 hrs by serial dilution method; type: functional; settings: MTCC 121, 24 h
[24] = tested on: Staphylococcus aureus; assay: Bactericidal activity against Staphylococcus aureus MLS16 MTCC 2940 after 24 hrs by serial dilution method; type: functional; settings: MLS16 MTCC 2940, 24 h
[25] = tested on: Micrococcus luteus; assay: Bactericidal activity against Micrococcus luteus MTCC 2470 after 24 hrs by serial dilution method; type: functional; settings: MTCC 2470, 24 h
[26] = tested on: Raoultella planticola; assay: Bactericidal activity against Klebsiella planticola MTCC 530 after 24 hrs by serial dilution method; type: functional; settings: MTCC 530, 24 h
[27] = tested on: Escherichia coli; assay: Bactericidal activity against Escherichia coli MTCC 739 after 24 hrs by serial dilution method; type: functional; settings: MTCC 739, 24 h
[28] = tested on: Candida albicans; assay: Fungicidal activity against Candida albicans MTCC 3017 after 24 hrs by serial dilution method; type: functional; settings: MTCC 3017, 24 h
[29] = tested on: Candida albicans; assay: Fungicidal activity against Candida albicans MTCC 183 after 24 hrs by serial dilution method; type: functional; settings: MTCC 183, 24 h
[30] = tested on: Candida albicans; assay: Fungicidal activity against Candida albicans MTCC 227 after 24 hrs by serial dilution method; type: functional; settings: MTCC 227, 24 h
[31] = tested on: Candida albicans; assay: Fungicidal activity against Candida albicans MTCC 854 after 24 hrs by serial dilution method; type: functional; settings: MTCC 854, 24 h
[32] = tested on: Candida albicans; assay: Fungicidal activity against Candida albicans MTCC 1637 after 24 hrs by serial dilution method; type: functional; settings: MTCC 1637, 24 h
[33] = tested on: Candida albicans; assay: Fungicidal activity against Candida albicans MTCC 3018 after 24 hrs by serial dilution method; type: functional; settings: MTCC 3018, 24 h
[34] = tested on: Candida albicans; assay: Fungicidal activity against Candida albicans MTCC 3958 after 24 hrs by serial dilution method; type: functional; settings: MTCC 3958, 24 h
[35] = tested on: Candida albicans; assay: Fungicidal activity against Candida albicans MTCC 4748 after 24 hrs by serial dilution method; type: functional; settings: MTCC 4748, 24 h
[36] = tested on: Candida albicans; assay: Fungicidal activity against Candida albicans MTCC 7315 after 24 hrs by serial dilution method; type: functional; settings: MTCC 7315, 24 h
[37] = tested on: Candida parapsilosis; assay: Fungicidal activity against Candida parapsilosis MTCC 1744 after 24 hrs by serial dilution method; type: functional; settings: Lodderomyces parapsilosis, MTCC 1744, 24 h
[38] = tested on: [Candida] aaseri; assay: Fungicidal activity against Candida aaseri MTCC 1962 after 24 hrs by serial dilution method; type: functional; settings: Yamadazyma aaseri, MTCC 1962, 24 h
[39] = tested on: Nakaseomyces glabratus; assay: Fungicidal activity against Candida glabrata MTCC 3019 after 24 hrs by serial dilution method; type: functional; settings: MTCC 3019, 24 h
[40] = tested on: Pichia kudriavzevii; assay: Fungicidal activity against Candida krusei MTCC 3020 after 24 hrs by serial dilution method; type: functional; settings: MTCC 3020, 24 h
[41] = tested on: Pichia sporocuriosa; assay: Fungicidal activity against Issatchenkia hanoiensis MTCC 4755 after 24 hrs by serial dilution method; type: functional; settings: MTCC 4755, 24 h
[42] = tested on: Staphylococcus aureus; assay: Antibiofilm activity against Staphylococcus aureus MTCC 96 after 24 hrs by crystal violet staining based assay; type: functional, organism-based; settings: MTCC 96, 24 h
Summary of the method: (§1)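 Biofilm inhibition tested for amine esters and esterquats. IC50 values (µg/mL) are the mean of three determinations, with ciprofloxacin as reference.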

[43] = tested on: Bacillus subtilis; assay: Antibiofilm activity against Bacillus subtilis MTCC 121 after 24 hrs by crystal violet staining based assay; type: functional, organism-based; settings: MTCC 121, 24 h; summary of the method: as §1
[44] = tested on: Staphylococcus aureus; assay: Antibiofilm activity against Staphylococcus aureus MLS16 MTCC 2940 after 24 hrs by crystal violet staining based assay; type: functional, organism-based; settings: MLS16 MTCC 2940, 24 h; summary of the method: as §1
[45] = tested on: Micrococcus luteus; assay: Antibiofilm activity against Micrococcus luteus MTCC 2470 after 24 hrs by crystal violet staining based assay; type: functional, organism-based; settings: MTCC 2470, 24 h; summary of the method: as §1
[46] = tested on: Staphylococcus aureus; assay: Bactericidal activity against Staphylococcus aureus MLS16 MTCC 2940 sessile forms assessed as increase in intracellular ROS accumulation in at 0.5 to 2 ug/mL after 24 hrs by DCFHDA staining based fluorometric assay; type: functional, organism-based
Summary of the method: (§2)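 Intracellular ROS measured in cells of mature biofilms using the general ROS fluorescent probe 2′,7′-dichlorofluorescein-diacetate (DCFH-DA), read as increase in fluorescence. Sessile cells and the supernatant were measured separately.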

[47] = tested on: Staphylococcus aureus; assay: Bactericidal activity against Staphylococcus aureus MLS16 MTCC 2940 assessed as increase in intracellular ROS accumulation in at 0.5 to 2 ug/mL after 24 hrs by DCFHDA staining based fluorometric assay; type: functional, organism-based; summary of the method: as §2

CCCCCC[N+](C)(CCCCCCCCCCC(=O)OC)CCCCCCCCCCC(=O)OC.[Cl-]
active: Activity [46]
7.8 µg/mL: MIC [2] | MIC [8] | MIC [15] | MIC [18] | MBC [22] | MFC [35]
1.9 µg/mL: MIC [4] | IC50 [42]
31.2 µg/mL: MIC [11] | MIC [20] | MFC [29] | MFC [30] | MFC [32] | MFC [33] | MFC [36] | MFC [37] | MFC [39] | MFC [41]
15.6 µg/mL: MIC [9] | MIC [10] | MIC [12] | MIC [13] | MIC [14] | MIC [16] | MIC [17] | MIC [19] | MIC [21] | MBC [23] | MFC [28] | MFC [34] | MFC [38]
3.9 µg/mL: MIC [1] | MIC [3] | MBC [24] | MBC [25]
4.1 µg/mL: IC50 [43]
1.5 µg/mL: IC50 [45]
0.9 µg/mL: IC50 [44]
62.5 µg/mL: MFC [31] | MFC [40]
> 125 µg/mL: MIC [5] | MIC [6] | MIC [7] | MBC [26] | MBC [27]

O=C(O)c1cn(C2CC2)c2cc(N3CCNCC3)c(F)cc2c1=O [CIPROFLOXACIN]
active: Activity [47]
0.5 µg/mL: IC50 [43]
1.9 µg/mL: MBC [22] | MBC [25] | MBC [26] | MBC [27]
0.6 µg/mL: IC50 [45]
0.4 µg/mL: IC50 [44]
0.9 µg/mL: MIC [1] | MIC [2] | MIC [3] | MIC [4] | MIC [5] | MIC [6] | MIC [7] | MBC [23] | MBC [24]

CCCCCC[N+](C)(C)CCCCCCCCCCC(=O)OC.[Cl-]
31.2 µg/mL: MIC [6] | MIC [10] | MIC [12] | MIC [14] | MIC [18] | MBC [26] | MFC [28] | MFC [29] | MFC [31] | MFC [33] | MFC [34] | MFC [37] | MFC [39] | MFC [40] | MFC [41]
15.6 µg/mL: MIC [5] | MIC [8] | MIC [9] | MIC [11] | MIC [13] | MIC [15] | MIC [16] | MIC [17] | MIC [19] | MIC [20] | MIC [21] | MBC [24] | MFC [35] | MFC [36]
3.9 µg/mL: MIC [1] | MIC [4]
2.5 µg/mL: IC50 [42]
4.8 µg/mL: IC50 [43]
62.5 µg/mL: MBC [27] | MFC [30] | MFC [32] | MFC [38]
> 125 µg/mL: MIC [7]
3.2 µg/mL: IC50 [44]
7.8 µg/mL: MIC [2] | MIC [3] | MBC [22] | MBC [23] | MBC [25]
2.1 µg/mL: IC50 [45]
